SENP8 block-1 – human SENP8 protease inhibitors, primary screen, biochemical, fluorescence, Nedd8 protein substrate, uHTS | recombinant SENP8 | 360,000 compounds, 0.64% hits | Sentrin-specific protease 8 (Homo sapiens), Q96LD8 | AID 602440, 2012 | inhibition, % at 20 µM; in the data active means inhibition mostly above about 40%, no sharp cut-off; inactive means mostly below about 27%
Target sequence (Q96LD8 whole entry, looked up): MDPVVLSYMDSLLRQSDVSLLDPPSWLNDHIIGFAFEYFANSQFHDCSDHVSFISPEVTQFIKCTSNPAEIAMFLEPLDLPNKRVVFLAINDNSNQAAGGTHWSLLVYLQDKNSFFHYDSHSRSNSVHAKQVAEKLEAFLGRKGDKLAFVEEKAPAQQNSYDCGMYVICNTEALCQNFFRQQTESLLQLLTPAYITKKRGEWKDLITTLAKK
SENP7 inh – SENP7 protease inhibitors, primary screen, biochemical, luminescence, uHTS. inhibition, % at 5 µM. Sentrin-specific protease 7 (Homo sapiens), Q9BQF6. 330,000 compounds, 1.5% hits. AID 434973, 2010. recombinant SENP7, Z-RLRGG-aminoluciferin luminescence, 40 min;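 active means inhibition above about 50% at the single test dose, limit read from the data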;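 further: plate controls were DMSO with enzyme for no effect and no enzyme buffer wells for full effect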
SENP8 block-2 – SENP8 protease inhibitors, primary screen, biochemical, luminescence; AID 2540, 2010; 330,000 compounds, 1.2% hits; inhibition, % at 10 µM; Sentrin-specific protease 8 (Homo sapiens), Q96LD8; purified SENP8, Z-RLRGG-aminoluciferin cleavage; in the data active means inhibition above about 50%
SENP1 FRET inh – human SENP1 catalytic domain inhibitors, primary screen, biochemical, FRET, uHTS | Sentrin-specific protease 1 (Homo sapiens), Q9P0U3 | recombinant SENP1 catalytic domain, CyPet-SUMO1-YPet FRET cleavage | inhibition, % at 10 µM | 360,000 compounds, 0.21% hits | AID 624204, 2012;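 active means inhibition at least 30% at 10 µM, raw YFP signal under a set limit, fluorescence ratio 0.5 to 1.5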;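 further: 0% = enzyme with DMSO and 100% = no enzyme wells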
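material = recombinant human SENP1 catalytic domain, His6-tagged | quantity = 20 pM enzyme | reagent = 25 nM SUMO1 FRET substrate | compound dosing = 10 µM single point, 0.5% DMSO | timing = 50 min enzyme reaction, room temperature, light-protected | detection = FRET, CFP and YFP emission | control set = no-enzyme low, enzyme-DMSO high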
SENP6 block – SENP6 protease inhibitors, primary screen, biochemical, luminescence, uHTS; inhibition, % at 10 µM; Recombinant SENP6 catalytic domain, aminoluciferin luminescence; 330,000 compounds, 1.8% hits; Sentrin-specific protease 6 (Homo sapiens), Q9GZR1;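 active means inhibition above about 50% at the single tested dose, limit read from the data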;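 further: plate controls were DMSO wells with enzyme for no effect and DMSO wells lacking enzyme for full effect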
Target sequence (Q9GZR1 628-1112 limits assumed): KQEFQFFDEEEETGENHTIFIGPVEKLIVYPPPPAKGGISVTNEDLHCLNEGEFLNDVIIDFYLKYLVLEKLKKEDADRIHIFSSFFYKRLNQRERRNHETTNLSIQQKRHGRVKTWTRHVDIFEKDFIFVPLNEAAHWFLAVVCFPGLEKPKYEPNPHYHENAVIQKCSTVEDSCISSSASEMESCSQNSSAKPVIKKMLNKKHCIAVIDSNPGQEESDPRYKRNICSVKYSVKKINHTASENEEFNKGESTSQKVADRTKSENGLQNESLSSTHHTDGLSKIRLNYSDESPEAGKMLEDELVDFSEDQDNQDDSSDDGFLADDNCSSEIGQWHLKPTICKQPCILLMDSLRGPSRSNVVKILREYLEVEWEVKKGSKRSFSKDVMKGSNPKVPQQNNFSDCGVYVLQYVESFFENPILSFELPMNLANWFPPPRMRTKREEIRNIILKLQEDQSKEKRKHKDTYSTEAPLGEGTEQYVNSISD
SENP8 confirm – SENP8 protease inhibitors, retest, confirmation, biochemical, luminescence, single concentration | shares compounds with SENP7 inh | Recombinant SENP8, Z-RLRGG-aminoluciferin luminescence, 60 min | inhibition, % at 12.5 µM | 6,200 compounds, 40% hits | AID 488912, 2010;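 active means mean inhibition across replicates above about 50%, limit read from the data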
SENP6 conf – SENP6 protease inhibitors, confirmation, biochemical, luminescence, single concentration. shares compounds with SENP7 inh. recombinant SENP6, Z-RLRGG-aminoluciferin luminescence. inhibition, % at 12.5 µM. 6,200 compounds, 58% hits
SENP7 conf – SENP7 protease inhibitors, retest, confirmation, biochemical, luminescence, single concentration | shares compounds with SENP7 inh | recombinant SENP7, Z-RLRGG-aminoluciferin luminescence, 40 min | inhibition, % at 12.5 µM | 6,200 compounds, 69% hits
Casp3 SENP sel – caspase-3 protease inhibitors, confirmation, selectivity assay for SENP inhibitor project, biochemical, single concentration; purified caspase-3, Z-DEVD-aminoluciferin luminescence, 60 min; shares compounds with SENP7 inh; 6,200 compounds, 60% hits; inhibition, % at 12.5 µM; AID 488918, 2010;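 active means mean inhibition above about 50%, limit read from the data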;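 further: plate controls were enzyme with DMSO for no effect and wells without caspase-3 for full effect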
Luc interf – interferes with luciferase luminescence in SENP counter-screen. shares compounds with SENP7 inh. Pre-incubated SENP8/Z-RLRGG-aminoluciferin, luciferase luminescence interference. inhibition, % at 12.5 µM. 6,200 compounds, 39% hits. AID 488919;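 active means mean inhibition above about 50% when retested at one dose, limit read from the data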;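 further: plate controls were DMSO wells with completed reaction for no effect and substrate without enzyme for full effect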
* hit, by the source's call; i = inactive; . = no result given. Most compounds without a hit are left out; they make up all but 2.5% or so of the library.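 How the source made its calls, unless noted: active means mean inhibition above about 50% in the one-dose retest (limit read from the data); inactive means the rest.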

SMILES | SENP8 block-1 | SENP7 inh | SENP8 block-2 | SENP1 FRET inh | SENP6 block | SENP8 confirm | SENP6 conf | SENP7 conf | Casp3 SENP sel | Luc interf
Cc1ccc(OCC(=O)Nc2ccon2)c([N+](=O)[O-])c1 | 8 | 2 | -2 | 1 | -6 | . | . | . | . | .
CCOc1cc(C(=O)Nc2cccnc2)cc(OCC)c1OCC | 2 | -4 | 5 | 1 | 18 | . | . | . | . | .
COc1ccc(-c2cc(-c3ccc(OC)cc3)[nH]n2)cc1 | 12 | -1 | 6 | 0 | -19 | . | . | . | . | .
COc1cccc2c1C(=O)O/C2=C/c1ccc2c(c1)OCO2 | i | 98* | 88* | 7 | 19 | 22 | 19 | 22 | 74* | -11
C/C(=N\NC(=O)c1cccc2ccccc12)c1cccs1 | 10 | 0 | 1 | 2 | -7 | . | . | . | . | .
CCOC(=O)C1C(=O)NC(c2ccccc2)=NC1c1ccc(O)c(OC)c1 (centres undefined) | 2 | 5 | 2 | 0 | 2 | . | . | . | . | .
O=C(/C=C/c1cccc(F)c1)N1CCc2ccccc21 | 31 | 95* | 72* | 0 | 74* | -24 | -14 | -3 | -6 | -7
Nc1c(C(=O)NCc2ccccc2)c2nc3ccccc3nc2n1-c1ccc2c(c1)OCO2 | -261 | -3 | 30 | -53 | 68* | 11 | 12 | -3 | 3 | 0
Cc1cc(C)n(-c2ccc(C(=O)Nc3nc4ccccc4s3)cc2)n1 | -300 | 29 | -8 | 4 | 22 | . | . | . | . | .
CCOC(=O)c1c2c3c(cccc3[nH]c1=O)C(=O)c1ccccc1-2 | -4 | -2 | 8 | -1 | 7 | . | . | . | . | .
CCN1C(=O)[C@H]2[C@H]3CN=C(SCc4ccc(C)cc4)N3[C@@](C)(C(=O)OC)[C@H]2C1=O | 11 | 9 | . | 2 | . | . | . | . | . | .
COc1ccc2c(c1)C(=O)N(c1ccccc1)C(=O)C2 | 5 | 14 | 4 | 40 | -2 | . | . | . | . | .
O=C(O)c1ccc(Nc2nc(-c3ccccc3)cs2)cc1 | -72 | 65* | 50 | 0 | 84* | 72* | 70* | 90* | 63* | 80*
Cc1cccc(-c2cc3nc4c(c(NCc5ccco5)n3n2)CCCC4)c1 | -267 | 44 | 81* | -5 | 88* | 17 | 12 | 15 | 24 | 26
COc1ccc(/C=N/Nc2ccccn2)cc1O | 11 | 33 | 12 | 2 | 57* | 42 | 36 | 77* | 72* | 64*
Cc1cccc(C(=O)O/N=C(\N)c2ccccn2)c1 | 11 | 98* | 91* | 1 | 97* | 94* | 95* | 100* | 96* | 93*
C/C(=N\NC(=O)c1ccncc1)c1cccs1 | 8 | 4 | -4 | 1 | -8 | . | . | . | . | .
CCN(CC)C(=O)CSc1ncnc2sccc12 | 1 | -7 | -6 | -5 | -2 | . | . | . | . | .
O=C(O)c1cccc(NC(=S)N/N=C/c2ccccn2)c1 | -7 | 77* | 62* | 3 | 48 | 77* | 76* | 95* | 37 | 75*
CCS(=O)(=O)c1ccc2oc(Nc3ccccc3Cl)nc2c1 | 10 | 92* | 91* | -1 | 95* | 74* | 92* | 99* | 94* | 26
CSc1ccc(C(=O)/C=C/c2ccc(N)cc2)cc1 | 11 | 56* | 28 | -1 | 71* | 83* | 65* | 87* | 40 | 88*
Cc1ccc(C(=O)COC(=O)c2ccc(Cl)c(N)c2)s1 | -17 | 56* | 54* | 1 | 66* | 50* | 48 | 84* | 46 | 49
Cc1ccc2nc(-c3ccccn3)[nH]c2c1 | -91 | 91* | 83* | -2 | 90* | 92* | 91* | 100* | 96* | 91*
CCN(CC)C(=O)CSc1ncnc2c(-c3cccs3)nsc12 | i | 35 | 21 | -25 | 57* | 15 | 8 | 7 | 8 | -4
O=C(NCCCNC(=O)c1cnccn1)c1ccc(Br)cc1 | 8 | -8 | 2 | 1 | -8 | . | . | . | . | .
SMILES | SENP8 block-1 | SENP7 inh | SENP8 block-2 | SENP1 FRET inh | SENP6 block | SENP8 confirm | SENP6 conf | SENP7 conf | Casp3 SENP sel | Luc interf
Cc1cccnc1NC(=O)c1ccc(Cl)c(S(=O)(=O)N2CCCCC2)c1 | -2 | 6 | 1 | 0 | 5 | . | . | . | . | .
Cc1cc(N)ccc1-n1nc2ccccc2n1 | -414 | 2 | -5 | 0 | -17 | . | . | . | . | .
Cc1ccc(CNC(=O)COc2ccc(S(=O)(=O)N3CCOCC3)cc2)cc1 | 15 | -2 | 4 | 1 | -6 | . | . | . | . | .
COc1ccc(-c2nc3ccccc3[nH]2)cc1 | -25 | 97* | 95* | 3 | 94* | 96* | 98* | 103* | 98* | 96*
O=C(/C=C/c1ccco1)NC(=S)Nc1cccc(-c2nc3ccccc3s2)c1 | -38 | 5 | 41 | 3 | 63* | 20 | 17 | 7 | 19 | -2
Cc1ccc2c(c1)/C(=N/OC(=O)c1ccc(F)cc1)CCS2 | -63 | 5 | -14 | -1 | 9 | . | . | . | . | .
COc1ccc(-c2csc(NC(=O)c3cccs3)c2C(=O)O)cc1OC | -19 | 45 | 60* | 0 | 31 | 4 | 72* | 90* | 75* | 76*
CCCC(=O)Nc1ccc(Cc2ccc(NC(=O)CCC)c(C(=O)O)c2)cc1C(=O)O | -39 | 1 | 3 | 0 | 4 | . | . | . | . | .
COc1ccc(N=NC2=C(O)CC(C)(C)CC2=O)cc1 | 28 | 4 | -3 | 15 | -1 | . | . | . | . | .
Cc1cc(NC(=O)Nc2ccccc2F)ccc1Br | 20 | 95* | 88* | 1 | 80* | 76* | 92* | 102* | 86* | 64*

Compound activity (PubChem)
